Measurements taken from ChEMBL document CHEMBL1811814, “Synthesis and evaluation of indole, pyrazole, chromone and pyrimidine based conjugates for tumor growth inhibitory activities--development of highly efficacious cytotoxic agents” (Eur J Med Chem, 2010).

Experiments:
Assay type in all cases: functional
OVCAR-3 [1] = assay: Growth inhibition of human OVCAR3 cells
HCC 2998 = assay: Growth inhibition of human HCC2998 cells
PC-3 = assay: Growth inhibition of human PC3 cells
HT-29 = assay: Growth inhibition of human HT-29 cells assessed tumor cell growth at 10^-5 M; design: scale not given: the % may be the effect or the level left
Method in brief: (§1)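 NCI 60-human-tumor-cell-line panel screen. Each compound was tested at a single concentration of 10^-5 M, and percent growth of tumor cells was recorded for each cell line. Growth inhibition was expressed from these percent-growth values.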

UACC-62 = assay: Growth inhibition of human UACC62 cells assessed tumor cell growth at 10^-5 M; design: scale not given: the % may be the effect or the level left
Method in brief: (§2)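 Single-dose screen at 10^-5 M across the 60 human tumor cell line panel, run to NCI standards. The value is the percent growth of each cell line in the presence of compound. Compounds active at this dose moved on to five-concentration testing (10^-4 to 10^-8 M).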

NCI-H460 [2] = assay: Growth inhibition of human NCI-H460 cells assessed tumor cell growth at 10^-5 M; design: scale not given: the % may be the effect or the level left; method in brief: as §1
M14 [3] = assay: Growth inhibition of human M14 cells assessed tumor cell growth at 10^-5 M; design: scale not given: the % may be the effect or the level left; method in brief: as §1
LOX IMVI = assay: Growth inhibition of human LOXIMVI cells
EKVX [4] = assay: Growth inhibition of human EKVX cells assessed tumor cell growth at 10^-5 M; design: scale not given: the % may be the effect or the level left; method in brief: as §1
[5] = Growth inhibition of human Hs 578T cells assessed tumor cell growth at 10^-5 M; design: scale not given: the % may be the effect or the level left; method in brief: as §1
SNB-75 = assay: Growth inhibition of human SNB75 cells assessed tumor cell growth at 10^-5 M; design: scale not given: the % may be the effect or the level left; method in brief: as §2
OVCAR-5 = assay: Growth inhibition of human OVCAR5 cells
K562 = assay: Growth inhibition of human K562 cells assessed tumor cell growth at 10^-5 M; design: scale not given: the % may be the effect or the level left; method in brief: as §1
EKVX [6] = assay: Growth inhibition of human EKVX cells
M14 [7] = assay: Growth inhibition of human M14 cells
Malme-3M = assay: Growth inhibition of human MALME-3M cells
CCRF-CEM = assay: Growth inhibition of human CCRF-CEM cells assessed tumor cell growth at 10^-5 M; design: scale not given: the % may be the effect or the level left; method in brief: as §1
SK-OV-3 [8] = assay: Growth inhibition of human SKOV3 cells
UO-31 = assay: Growth inhibition of human UO31 cells assessed tumor cell growth at 10^-5 M; design: scale not given: the % may be the effect or the level left; method in brief: as §2
SN12C [9] = assay: Growth inhibition of human SN12C cells assessed tumor cell growth at 10^-5 M; design: scale not given: the % may be the effect or the level left; method in brief: as §1
NCI-H460 [10] = assay: Growth inhibition of human NCI-H460 cells
SN12C [11] = assay: Growth inhibition of human SN12C cells
MDA-MB-435 = assay: Growth inhibition of human MDA-MB-435 cells
NCI-H226 = assay: Growth inhibition of human NCI-H226 cells assessed tumor cell growth at 10^-5 M; design: scale not given: the % may be the effect or the level left; method in brief: as §1
SNB-19 [12] = assay: Growth inhibition of human SNB19 cells
OVCAR-4 = assay: Growth inhibition of human OVCAR4 cells assessed tumor cell growth at 10^-5 M; design: scale not given: the % may be the effect or the level left; method in brief: as §1
T47D = assay: Growth inhibition of human T47D cells assessed tumor cell growth at 10^-5 M; design: scale not given: the % may be the effect or the level left; method in brief: as §2
SF-295 = assay: Growth inhibition of human SF295 cells
DU-145 = assay: Growth inhibition of human DU145 cells assessed tumor cell growth at 10^-5 M; design: scale not given: the % may be the effect or the level left; method in brief: as §1
SF-539 = assay: Growth inhibition of human SF539 cells
MCF7 = assay: Growth inhibition of human MCF7 cells assessed tumor cell growth at 10^-5 M; design: scale not given: the % may be the effect or the level left; method in brief: as §1
SW-620 = assay: Growth inhibition of human SW620 cells
[13] = Growth inhibition of human […] cells assessed tumor cell growth at 10^-5 M; design: scale not given: the % may be the effect or the level left; method in brief: as §1
HCT-15 [14] = assay: Growth inhibition of human HCT15 cells
OVCAR-3 [15] = assay: Growth inhibition of human OVCAR3 cells assessed tumor cell growth at 10^-5 M; design: scale not given: the % may be the effect or the level left; method in brief: as §1
MOLT-4 = assay: Growth inhibition of human MOLT4 cells
SR = assay: Growth inhibition of human SR cells
HCT-15 [16] = assay: Growth inhibition of human HCT15 cells assessed tumor cell growth at 10^-5 M; design: scale not given: the % may be the effect or the level left; method in brief: as §1
TK-10 = assay: Growth inhibition of human TK10 cells
A549 = assay: Growth inhibition of human A549 cells
KM12 = assay: Growth inhibition of human KM12 cells assessed tumor cell growth at 10^-5 M; design: scale not given: the % may be the effect or the level left; method in brief: as §1
COLO 205 = assay: Growth inhibition of human COLO205 cells assessed tumor cell growth at 10^-5 M; design: scale not given: the % may be the effect or the level left; method in brief: as §1
A498 = assay: Growth inhibition of human A498 cells
SF-268 = assay: Growth inhibition of human SF268 cells
SK-MEL-28 = assay: Growth inhibition of human SK-MEL-28 cells assessed tumor cell growth at 10^-5 M; design: scale not given: the % may be the effect or the level left; method in brief: as §1
SNB-19 [17] = assay: Growth inhibition of human SNB19 cells assessed tumor cell growth at 10^-5 M; design: scale not given: the % may be the effect or the level left; method in brief: as §2
NCI/ADR-RES = assay: Growth inhibition of human NCI/ADR-RES cells assessed tumor cell growth at 10^-5 M; design: scale not given: the % may be the effect or the level left; method in brief: as §1
ACHN = assay: Growth inhibition of human ACHN cells assessed tumor cell growth at 10^-5 M; design: scale not given: the % may be the effect or the level left; method in brief: as §1
SK-OV-3 [18] = assay: Growth inhibition of human SKOV3 cells assessed tumor cell growth at 10^-5 M; design: scale not given: the % may be the effect or the level left; method in brief: as §1
HOP-92 = assay: Growth inhibition of human HOP92 cells assessed tumor cell growth at 10^-5 M; design: scale not given: the % may be the effect or the level left; method in brief: as §1
MDA-MB-468 = assay: Growth inhibition of human MDA-MB-468 cells
[19] = read-out: LC50 (the source's name)

`O=C1Nc2ccccc2/C1=C/c1cn(C(=O)c2c(Cl)cccc2Cl)c2ccccc12` gave a GI50 (OVCAR-3 [1]) of 1.6 µM, a CC50 (OVCAR-3 [1]; [19]) of 8.1 µM and a GI50 (HCC 2998) of 6 µM. For the same molecule, the CC50 (HCC 2998; [19]) was 52.4 µM, the GI50 (PC-3) was 2.4 µM and the CC50 (PC-3; [19]) was > 100 µM. The Activity (HT-29) was 69.6%, the Activity (UACC-62) was 36.7% and the Activity (NCI-H460 [2]) was 71.1%. For the same molecule, the Activity (M14 [3]) was 66.2%, the GI50 (LOX IMVI) was 1.6 µM and the CC50 (LOX IMVI; [19]) was 6.6 µM. It also gave an Activity (EKVX [4]) of 81.4%, an Activity [5] of 64.6% and an Activity (SNB-75) of 54.6%. For the same molecule, the GI50 (OVCAR-5) was 8.9 µM, the CC50 (OVCAR-5; [19]) was > 100 µM and the Activity (K562) was 45.6%. The GI50 (EKVX [6]) was 2.8 µM, the CC50 (EKVX [6]; [19]) was > 100 µM and the GI50 (M14 [7]) was 2.3 µM. It also gave a CC50 (M14 [7]; [19]) of 33.8 µM, a GI50 (Malme-3M) of 2.6 µM and a CC50 (Malme-3M; [19]) of 58.8 µM. For the same molecule, the Activity (CCRF-CEM) was 70.5%, the GI50 (SK-OV-3 [8]) was 8.3 µM and the CC50 (SK-OV-3 [8]; [19]) was > 100 µM. For the same molecule, the Activity (UO-31) was 50.7%, the Activity (SN12C [9]) was 56% and the GI50 (NCI-H460 [10]) was 1.9 µM. It also gave a CC50 (NCI-H460 [10]; [19]) of 7.9 µM, a GI50 (SN12C [11]) of 3.9 µM and a CC50 (SN12C [11]; [19]) of 70.7 µM. It also gave a GI50 (MDA-MB-435) of 2.2 µM, a CC50 (MDA-MB-435; [19]) of 51.2 µM and an Activity (NCI-H226) of 48.1%. The GI50 (SNB-19 [12]) was 7.2 µM, the CC50 (SNB-19 [12]; [19]) was > 100 µM and the Activity (OVCAR-4) was 50.3%. The Activity (T47D) was 47.7%, the GI50 (SF-295) was 2.2 µM and the CC50 (SF-295; [19]) was 66.1 µM. It also gave an Activity (DU-145) of 59.2%, a GI50 (SF-539) of 5 µM and a CC50 (SF-539; [19]) of 66.1 µM. For the same molecule, the Activity (MCF7) was 22.9%, the GI50 (SW-620) was 2.9 µM and the CC50 (SW-620; [19]) was 52.4 µM. For the same molecule, the Activity [13] was 51.8%, the GI50 (HCT-15 [14]) was 3.4 µM and the CC50 (HCT-15 [14]; [19]) was > 100 µM. The Activity (OVCAR-3 [15]) was 43%, the GI50 (MOLT-4) was 2.8 µM and the LC50 (MOLT-4) was > 100 µM. The GI50 (SR) was 2.2 µM, the CC50 (SR; [19]) was > 100 µM and the Activity (HCT-15 [16]) was 30.9%. For the same molecule, the GI50 (TK-10) was 10.4 µM, the CC50 (TK-10; [19]) was > 100 µM and the GI50 (A549) was 3.2 µM. For the same molecule, the CC50 (A549; [19]) was > 100 µM, the Activity (KM12) was 54.7% and the Activity (COLO 205) was 41.7%. It also gave a GI50 (A498) of 1.2 µM, a CC50 (A498; [19]) of 21.8 µM and a GI50 (SF-268) of 2.4 µM. The CC50 (SF-268; [19]) was 57.5 µM, the Activity (SK-MEL-28) was 81.4% and the Activity (SNB-19 [17]) was 68.6%. For the same molecule, the Activity (NCI/ADR-RES) was 57.7%, the Activity (ACHN) was 43.6% and the Activity (SK-OV-3 [18]) was 71.8%. For the same molecule, the Activity (HOP-92) was 49%, the GI50 (MDA-MB-468) was 4.4 µM and the CC50 (MDA-MB-468; [19]) was 69.1 µM.
